In assay [1] the test system is Escherichia coli. The assay is described as follows: Minimum inhibitory concentration against Escherichia coli strain SM101. The assay is classed as functional.
Assay [2] has as its system Escherichia coli. The experiment in a line: Minimum inhibitory concentration against Escherichia coli strain tolC. The format is functional.
The test system of assay [3] is Enterococcus faecalis. The experiment in a line: Tested for minimal growth inhibitory concentration against […] ATCC 29212. The format is functional.
The target in assay [4] is T1, Aspartyl/glutamyl-tRNA(Asn/Gln) amidotransferase subunit A (Streptococcus pyogenes serotype M1, UniProt Q99YC0). The experiment in a line: In vitro inhibitory concentration against Glutaminase activity of bacterial Glu-tRNA-Gln […] (Glu-AdT). The essentials:
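S. pyogenes Glu-AdT, glutaminase-only reaction with no ATP or tRNA. Gln at 2×Km. Inhibitor titrated over […]. Enzyme pre-incubated 15 min with inhibitor, then started with Gln. Reaction buffer was 50 mM HEPES, 25 mM MgCl₂, 15 mM KCl, 1% DMSO, pH 7. IC50 determined in duplicate.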

The target of assay [5] is T1, Aspartyl/glutamyl-tRNA(Asn/Gln) amidotransferase subunit A. The experiment in a line: In vitro inhibitory concentration against transferase activity of bacterial Glu-tRNA-Gln […] (Glu-AdT). Summed up:
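S. pyogenes Glu-AdT, Gln-dependent transferase reaction. Substrates were Glu-tRNAGln at >10×Km, ATP at 2×Km and Gln at 0.5×Km. Inhibitor titrated over […]. Enzyme pre-incubated 15 min with inhibitor, Glu-tRNAGln and ATP, then started with Gln. Buffer was 50 mM HEPES, 25 mM MgCl₂, 15 mM KCl, 1% DMSO, pH 7. IC50 determined in duplicate.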

Assay [6] has as its system Helicobacter pylori. The experiment in a line: Tested for minimal growth inhibitory concentration against Helicobacter pylori ATCC 43629. The format is functional. The essentials: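 Broth dilution in Brain–Heart Infusion broth with 0.25% yeast extract and 10% horse serum. Inoculum was 6×10⁵ CFU per well, incubated 72 h at 37 °C under 10% CO₂. Highest concentration tested was 64. NCCLS-recommended control antibiotics tracked strain performance.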

Assay [7] deals with Staphylococcus aureus. The assay is described as follows: Tested for minimal growth inhibitory concentration against Staphylococcus aureus ATCC 29213. The format is functional.
Assay [8] deals with Streptococcus pyogenes. The experiment in a line: Tested for minimal growth inhibitory concentration against Streptococcus pyogenes ATCC 13709. The format is functional.
A short description of assay [9]: Tested for mammalian cellular toxicity expressed as IC50. The assay is classed as functional.
For assay [10], the system named is Streptococcus pneumoniae. The experiment in a line: Tested for minimal growth inhibitory concentration against Streptococcus pneumoniae ATCC 49619. The format is functional.
The subject of assay [11] is Staphylococcus epidermidis. The experiment in a line: Tested for minimal growth inhibitory concentration against Staphylococcus epidermidis ATCC 12228. The assay is classed as functional.
The test system of assay [12] is Staphylococcus epidermidis. The assay is described as follows: Tested for minimal growth inhibitory concentration against Staphylococcus epidermidis ATCC 51625. The assay is classed as functional.
Assay [13] deals with Staphylococcus aureus. The experiment in a line: Tested for minimal growth inhibitory concentration against Staphylococcus aureus ATCC 25923. The assay is classed as functional.
Assay [14] deals with Staphylococcus aureus. The experiment in a line: Tested for minimal growth inhibitory concentration against Staphylococcus aureus ATCC 4330. The format is functional.
Assay [15] concerns Staphylococcus carnosus. The assay is described as follows: Tested for minimal growth inhibitory concentration against Staphylococcus carnosus ATCC 51365. The format is functional.

pIC50: −log10 of the molar value. Values after ≈ are worked out from the molar mass of the structure shown. Bounds are passed on as bounds.

T1 sequence (Q99YC0 whole entry, looked up): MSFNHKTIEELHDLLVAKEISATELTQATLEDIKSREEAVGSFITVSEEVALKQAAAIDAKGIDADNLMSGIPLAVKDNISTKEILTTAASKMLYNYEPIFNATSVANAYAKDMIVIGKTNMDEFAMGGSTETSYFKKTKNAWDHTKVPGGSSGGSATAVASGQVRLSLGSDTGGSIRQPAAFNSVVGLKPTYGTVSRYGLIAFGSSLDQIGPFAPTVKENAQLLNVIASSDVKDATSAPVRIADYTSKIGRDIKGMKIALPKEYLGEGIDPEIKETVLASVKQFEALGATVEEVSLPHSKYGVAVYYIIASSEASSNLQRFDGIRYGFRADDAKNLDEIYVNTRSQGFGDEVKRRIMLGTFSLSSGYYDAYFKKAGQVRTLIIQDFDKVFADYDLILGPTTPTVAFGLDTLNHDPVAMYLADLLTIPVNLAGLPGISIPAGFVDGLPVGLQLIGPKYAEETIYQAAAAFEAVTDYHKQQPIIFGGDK

A word on the MIC: it is the lowest concentration found to suppress growth. A higher MIC goes with weaker potency. As a reminder, the pIC50 is the negative decadic logarithm of the IC50, by convention in mol/L. As for `COC(=O)[C@H](CCB1O[C@@]2(C)CCC3C[C@@]2(O1)C3(C)C)NC(=O)OCc1ccccc1`, the MIC was above 64 µg/mL in [1]; above 64 µg/mL in assay [2]; above 64 µg/mL in [3]; 32 µg/mL (≈ 74.5 µM) in assay [6]; above 64 µg/mL in assay [7]; 64 µg/mL (≈ 149 µM) in assay [8]. Further, the pIC50 is below 4.10 in assay [4], below 4.70 in assay [5] and below 4.00 in assay [9].

On to `CC1(C)C2CC[C@]3(C)OB(CCC[C@H](NC(=O)OCc4ccccc4)C(=O)O)O[C@]13C2`, for which the pIC50 in assay [4] was below 4.10; in assay [5] it was below 4.70.

For `CC1(C)C2CC[C@]3(C)OB(CCC[C@H](N)C(=O)O)O[C@]13C2`, the negative-log IC50 (pIC50) in assay [4] is below 4.10; in assay [5] it was below 4.70.

Turning to `COC(=O)[C@H](CCCB1O[C@@]2(C)CCC3C[C@@]2(O1)C3(C)C)NC(=O)OCc1ccccc1`, the negative logarithm of the IC50 (pIC50) in assay [4] is below 4.10; in assay [5], below 4.70.

On to `CC1(C)C2CC[C@]3(C)OB(CC[C@H](NC(=O)OCc4ccccc4)C(=O)O)O[C@]13C2`, for which the MIC in [1], in assay [2], in [3], in assay [6], in assay [7] and in assay [8] was above 64 µg/mL in each case. Besides, the pIC50 is below 4.10 in [4] and below 4.00 in assay [9].

For `CC1(C)C2CC[C@]3(C)OB(CC[C@H](NC(=O)CN)C(=O)O)O[C@]13C2`, the MIC is above 64 µg/mL in assay [1]; above 64 µg/mL in assay [2]; 8 µg/mL (≈ 23.7 µM) in assay [3]; above 64 µg/mL in assay [7]; above 64 µg/mL in [8]; above 64 µg/mL in [10]. Besides, the negative-log IC50 (pIC50) is below 4.10 in assay [4] and below 4.70 in assay [5].

With `CC(C)(C)OC(=O)NCCCB1O[C@@]2(C)CCC3C[C@@]2(O1)C3(C)C`, the minimum inhibitory concentration (MIC) in assay [1] was 8 µg/mL (≈ 23.7 µM); in [2] it was 8 µg/mL (≈ 23.7 µM); in assay [3], above 64 µg/mL; in assay [6], above 64 µg/mL; in [7] it was above 64 µg/mL; in assay [8], above 64 µg/mL. In addition, the pIC50 is below 4.10 in assay [4] and below 4.70 in [5].

Consider `CC(C)(C)OC(=O)[C@@H](N)CCB1O[C@@]2(C)CCC3C[C@@]2(O1)C3(C)C`, for which the MIC in assay [1] was 8 µg/mL (≈ 23.7 µM); in assay [2], 8 µg/mL (≈ 23.7 µM); in assay [3] it was above 64 µg/mL; in assay [6], above 64 µg/mL; in assay [7], above 64 µg/mL; in [8], above 64 µg/mL. The negative-log IC50 (pIC50) is below 4.10 in [4] and below 4.00 in assay [9].

For `CNC(=O)CNC(=O)[C@@H](N)CCB1O[C@@]2(C)CCC3C[C@@]2(O1)C3(C)C`, the MIC in assay [3] was 16 µg/mL (≈ 45.6 µM); in assay [6], 16 µg/mL (≈ 45.6 µM); in assay [11] it was above 64 µg/mL; in assay [12], above 64 µg/mL; in assay [13], above 64 µg/mL; in assay [7] it was above 64 µg/mL. The MIC in [14] was above 64 µg/mL; in assay [8] it was 8 µg/mL (≈ 22.8 µM); in assay [15], above 64 µg/mL; in [10] it was 16 µg/mL (≈ 45.6 µM). Further, the pIC50 in [4] is 4.40; in assay [5], 4.70.

Regarding `CC1(C)C2CC[C@]3(C)OB(CCCN)O[C@]13C2`, the MIC in assay [1], in assay [2], in assay [3], in assay [6] and in [7] was above 64 µg/mL throughout. The negative logarithm of the IC50 (pIC50) in [4] was below 4.10; in assay [5], below 4.70; in assay [9] it was below 4.00.

For `CC1(C)C2CC[C@]3(C)OB(CC[C@H](N)C(=O)NS(=O)(=O)C(F)(F)F)O[C@]13C2`, the figures for the pIC50 in assay [4] and in assay [5] were 4.26 and 5.33, respectively.

The molecule `CN[C@@H](CCB1O[C@@]2(C)CCC3C[C@@]2(O1)C3(C)C)C(=O)O` showed a negative logarithm of the IC50 (pIC50) in assay [5] of 5.96.

`COC(=O)[C@@H](N)CCB1O[C@@]2(C)CCC3C[C@@]2(O1)C3(C)C`: the minimal inhibitory concentration (MIC) was above 64 µg/mL in assay [1]; above 64 µg/mL in [2]; 4 µg/mL (≈ 13.6 µM) in assay [3]; 64 µg/mL (≈ 217 µM) in assay [6]; above 64 µg/mL in assay [11]; above 64 µg/mL in assay [12]. In addition, the minimum inhibitory concentration (MIC) in assay [13] is above 64 µg/mL; in [7], above 64 µg/mL; in assay [14], above 64 µg/mL; in assay [8], 8 µg/mL (≈ 27.1 µM); in assay [15], above 64 µg/mL; in [10], 2 µg/mL (≈ 6.78 µM). The pIC50 was 5.82 in assay [4], 7.15 in assay [5] and below 4.00 in [9].

`CC1(C)C2CC[C@]3(C)OB(CC[C@H](N)C(=O)NS(=O)(=O)c4ccc(N)cc4)O[C@]13C2`: the pIC50 in assay [4] is below 4.10; in assay [5] it was 5.00.

For `CNC(=O)[C@@H](N)CCB1O[C@@]2(C)CCC3C[C@@]2(O1)C3(C)C`, the MIC is 64 µg/mL (≈ 218 µM) in [1]; 64 µg/mL (≈ 218 µM) in assay [2]; above 64 µg/mL in assay [3]; above 64 µg/mL in assay [6]; above 64 µg/mL in assay [7]; 32 µg/mL (≈ 109 µM) in assay [8]. In [10], this molecule yielded an MIC of 32 µg/mL (≈ 109 µM). Further, the values for the pIC50 in assay [4], in [5] and in assay [9] were below 4.10, 4.46 and below 4.00, respectively.

Regarding `COC(=O)[C@@H](N)CCCB1O[C@@]2(C)CCC3C[C@@]2(O1)C3(C)C`, the values for the pIC50 in assay [4] and in assay [5] were below 4.10 and below 4.70, respectively.

Turning to `COC(=O)[C@@H](N)CCB(O)O`, the MIC is above 64 µg/mL in assay [1]; above 64 µg/mL in [2]; 3 µg/mL (≈ 18.6 µM) in assay [3]; 32 µg/mL (≈ 199 µM) in assay [6]; above 64 µg/mL in assay [11]; above 64 µg/mL in [12]. The minimum inhibitory concentration (MIC) was above 64 µg/mL in assay [13]; above 64 µg/mL in assay [7]; above 64 µg/mL in [14]; 6 µg/mL (≈ 37.3 µM) in assay [8]; above 64 µg/mL in assay [15]; 2 µg/mL (≈ 12.4 µM) in [10]. In addition, the negative logarithm of the IC50 (pIC50) is 5.89 in assay [4], 7.30 in assay [5] and below 4.00 in [9].

Take `CC(=O)N[C@@H](CCB1O[C@@]2(C)CCC3C[C@@]2(O1)C3(C)C)C(=O)O`: the negative logarithm of the IC50 (pIC50) in [4] was below 4.10; in assay [5] it was below 4.70.

The molecule `CC1(C)C2CC[C@]3(C)OB(CCC(N)CC(=O)O)O[C@]13C2` (some centres undefined) gave a pIC50 in assay [5] of 5.19.

On to `CC1(C)C2CC[C@]3(C)OB(CC[C@H](N)C(=O)NS(=O)(=O)c4ccccc4)O[C@]13C2`, for which the negative-log IC50 (pIC50) was 4.40 in assay [4] and 4.70 in assay [5].

With `N[C@@H](CCB(O)O)C(=O)O`, the MIC in assay [1] is above 64 µg/mL; in assay [2] it was above 64 µg/mL; in [3] it was 8 µg/mL (≈ 54.4 µM); in assay [6], 32 µg/mL (≈ 218 µM); in assay [11], above 64 µg/mL; in assay [12], above 64 µg/mL. Further, the MIC in assay [13] is above 64 µg/mL; in assay [7] it was above 64 µg/mL; in assay [14], above 64 µg/mL; in [8] it was 8 µg/mL (≈ 54.4 µM); in assay [15], above 64 µg/mL; in [10], 3 µg/mL (≈ 20.4 µM). The pIC50 was 5.80 in [4], 7.00 in assay [5] and below 4.00 in [9].
